Measurements as given in ChEMBL document CHEMBL5303300, “EUbOPEN Chemogenomics Library - Multiplex” (2023).
Where “and” joins values, the source holds several entries; their conditions need not be identical. Identical values can stand only once.

System: Fibroblast
Assay: Multiplex assay against human fibroblast
Format: toxicity, cell-based
Conditions: 10 µM, compound concentration 10 uM, number of replicates 2
In short: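 Cells were classed with CellPathfinder machine-learning gating, first as Hoechst high-intensity objects or normal cells, then (normal cells) as healthy, pyknosed or fragmented nuclei, and finally (pyknosed cells) as mitotic or apoptotic. Staining of live cells at seeding used Hoechst33342, BioTracker Green Microtubule Cytoskeleton Dye, MitoTracker Red and Annexin V Alexa Fluor 680, with imaging on a CQ1 microscope at 37°C and 5% CO2 after compound addition. Tubulin, mitochondrial-mass and membrane-permeability phenotypes are per cents of healthy-nucleus cells.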

For CCOC(=O)Nc1cc(-c2ccc(C)c(NS(C)(=O)=O)c2)nn2c(C)nnc12, the “Population Apoptotic (%)” value (12 h) was 56% and 50% and 58% and 35%, the “Population Fragmented Nuclei (%)” value (12 h) was 24% [middle of 4 runs] and the “Population Healthy Nuclei (%)” value (12 h) was 74% and 67% and 65% and 60%. The “Population Hoechst High Intensity Objects (%)” value (12 h) was 0%, the “Population Mitochondria Different-Phenotype (%)” value (12 h) was 4% and 3% and 1% and the “Population Mitotic Cells (%)” value (12 h) was 43% and 50% and 41% and 64%. The “Population Normal (%)” value (12 h) was 99% and 100%, the “Population Pyknosed Nuclei (%)” value (12 h) was 13% and 8% and the “Population Tubulin-Different-Phenotype (%)” value (12 h) was 52% and 63% and 54% and 62%. The “Total Cell Count” value (12 h) was 238 and 256 and 323 and 254, the “Population Apoptotic (%)” value (24 h) was 52% and 69% and 65% and 42% and the “Population Fragmented Nuclei (%)” value (24 h) was 33% and 20% and 21% and 34%. The “Population Healthy Nuclei (%)” value (24 h) was 58% and 68% and 66% and 56%, the “Population Hoechst High Intensity Objects (%)” value (24 h) was 0% and the “Population Membrane Permeable-Phenotype (%)” value (24 h) was 11% and 5% and 12%. The “Population Mitochondria Different-Phenotype (%)” value (24 h) was 7% and 4% and 2%, the “Population Mitotic Cells (%)” value (24 h) was 47% and 30% and 34% and 57% and the “Population Normal (%)” value (24 h) was 100%. The “Population Pyknosed Nuclei (%)” value (24 h) was 7% and 11% and 8%, the “Population Tubulin-Different-Phenotype (%)” value (24 h) was 57% and 33% and 29% and 43% and the “Total Cell Count” value (24 h) was 314 and 289 and 319 and 299. For the same molecule, the “Population Apoptotic (%)” value (48 h) was 80% and 97% and 72%, the “Population Fragmented Nuclei (%)” value (48 h) was 16% and 27% and 31% and the “Population Healthy Nuclei (%)” value (48 h) was 71% and 60% and 67% and 52%. The “Population Hoechst High Intensity Objects (%)” value (48 h) was 0%, the “Population Membrane Permeable-Phenotype (%)” value (48 h) was 10% [middle of 4 runs] and the “Population Mitochondria Different-Phenotype (%)” value (48 h) was 1% and 9% and 3% and 8%. For the same molecule, the “Population Normal (%)” value (48 h) was 100%, the “Population Pyknosed Nuclei (%)” value (48 h) was 12% and 16% and the “Population Tubulin-Different-Phenotype (%)” value (48 h) was 24% and 48% and 26% and 34%. For the same molecule, the “Total Cell Count” value (48 h) was 248 and 265 and 292 and 250.
